pIC50: −log10 of the molar value.
Target: T1, M-phase inducer phosphatase 3 (Homo sapiens, UniProt P30307)
T1 sequence (P30307 whole entry): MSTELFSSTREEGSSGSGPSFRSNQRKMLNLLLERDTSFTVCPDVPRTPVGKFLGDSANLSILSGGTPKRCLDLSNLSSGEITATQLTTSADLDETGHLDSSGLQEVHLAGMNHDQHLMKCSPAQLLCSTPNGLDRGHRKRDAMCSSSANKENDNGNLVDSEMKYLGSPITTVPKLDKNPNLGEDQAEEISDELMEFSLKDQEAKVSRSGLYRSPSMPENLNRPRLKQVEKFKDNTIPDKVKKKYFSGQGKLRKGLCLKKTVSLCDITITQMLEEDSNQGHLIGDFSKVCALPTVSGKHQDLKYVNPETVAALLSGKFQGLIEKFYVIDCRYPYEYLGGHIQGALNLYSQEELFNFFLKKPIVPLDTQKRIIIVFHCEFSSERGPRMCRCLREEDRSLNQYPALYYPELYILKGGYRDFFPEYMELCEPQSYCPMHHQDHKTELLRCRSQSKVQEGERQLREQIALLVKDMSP
Experiment: Inhibitory activity against recombinant CDC25C
How it was run: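 Recombinant maltose binding protein (MBP)-CDC25C fusion enzyme, with 3-O-methylfluorescein phosphate (OMFP) as substrate. IC50 given as mean ± SEM from at least two, usually three, independent experiments.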

| pIC50 | Structure (SMILES) |
| --- | --- |
| 4.92 | CCc1nc2c(O)cc(N=CCN(C)C)c(O)c2[nH]1 [5-(2-(dimethylamino)ethylamino)-2-ethyl-1H-benzo[d]imidazole-4,7-dione] |
| 6.89 | CCc1nc2c(O)c(N=CCN(C)C)cc(O)c2o1 [5-(2-(dimethylamino)ethylamino)-2-ethylbenzo[d]oxazole-4,7-dione] |
| 6.64 | CN(C)CC=Nc1cc(O)c2nc(-c3ccccc3)oc2c1O [6-(2-(dimethylamino)ethylamino)-2-phenylbenzo[d]oxazole-4,7-dione] |
| 6.64 | CN(C)CC=Nc1cc(O)c2oc(-c3ccccc3)nc2c1O [5-(2-(dimethylamino)ethylamino)-2-phenylbenzo[d]oxazole-4,7-dione] |
| 6.89 | CCc1nc2c(O)cc(N=CCN(C)C)c(O)c2o1 [6-(2-(dimethylamino)ethylamino)-2-ethylbenzo[d]oxazole-4,7-dione] |
| 4.92 | CN(C)CC=Nc1cc(O)c2cn(-c3ccccc3)nc2c1O [6-(2-(dimethylamino)ethylamino)-2-phenyl-2H-indazole-4,7-dione] |
| 4.92 | CN(C)CC=Nc1cc(O)c2nn(-c3ccccc3)cc2c1O [5-(2-(dimethylamino)ethylamino)-2-phenyl-2H-indazole-4,7-dione] |

From BindingDB's records for doi:10.1016/j.bmcl.2005.09.030 (Institut Henri Beaufour, 2005)
